Rpn11 block – blocks the human proteasome subunit Rpn11. O00487. human 26S proteasome, Ub4-pepOG fluorescence polarization; 20S core pre-blocked with epoxomicin. calls only at 20 µM. hit rate 0.59% among 360,000;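 active means inhibition at 20 µM, scaled to each plate's controls, above about 33%, limit read from the data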
Target sequence (O00487 whole entry, looked up): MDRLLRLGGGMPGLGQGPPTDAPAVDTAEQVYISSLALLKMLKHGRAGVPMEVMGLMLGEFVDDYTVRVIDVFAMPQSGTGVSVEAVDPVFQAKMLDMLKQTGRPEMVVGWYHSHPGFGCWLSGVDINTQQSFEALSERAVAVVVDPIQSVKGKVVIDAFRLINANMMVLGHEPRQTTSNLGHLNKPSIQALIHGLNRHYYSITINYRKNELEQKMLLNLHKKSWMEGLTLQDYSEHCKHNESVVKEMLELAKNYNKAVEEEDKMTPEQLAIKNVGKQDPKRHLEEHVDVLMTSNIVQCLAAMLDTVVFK
CSN inh – CSN deneddylation inhibition. inhibition, % at 12.5 µM. hit rate 0.38% among 360,000. Q92905. AID 651999. Purified CSN, SCF-Nedd8-OG deneddylation, fluorescence polarization;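 active means pattern-corrected inhibition above about 35%, with an unprinted fluorescence ratio check between 0.5 and 1.5, limit read from the data, passing the limit was not always enough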;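 further: 0% = enzyme with substrate and 100% = substrate without enzyme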
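Detection – fluorescence polarization · System – HEK293T-derived human Csn5 enzyme · Controls – substrate-only high control, full reaction low control · Timing – 90 min, room temperature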
IDE inh – inhibits human insulin-degrading enzyme in HEK cells; P14735; FAbetaB cleavage, fluorescence polarization; inhibition, % at 5.59 µM; hit rate 0.41% among 320,000; AID 434962;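 active means percent inhibition above the average of all tested compounds plus 3 SD, set per screening campaign, cut at about 16% in these data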;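 further: IDE supplied by intact live HEK cells; FP after avidin binding of uncleaved biotin substrate so inhibition keeps polarization high; 0% = DMSO wells and 100% = 60 µM reference IDE inhibitor Ii1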
TPT1 inhibitor – inhibitors of Candida albicans tRNA 2'-phosphotransferase TPT1; AID 1962; recombinant caTPT1, FP RNA substrate dephosphorylation; inhibition, % at 5 µM; hit rate 0.81% among 300,000;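 active means inhibition above the mean of all tested compounds plus 3 SD, set per screening campaign, cut at about 24% in these data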;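 further: plate controls were DMSO alone for no effect and ferristatin control at 100 nM for full effect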
IDE cell activ – activators of human insulin-degrading enzyme in cells; hit rate 0.073% among 340,000; AID 493087; HEK cells, FAbeta-B cleavage, fluorescence polarization; 0% vehicle, 100% cell-free pure enzyme wells; P14735; activation, % at 5.96 µM;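 active means activation above the mean of all tested compounds plus 3 SD, set per screening campaign, cut at about 17% in these data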
HNF4A DNA FP – change in binding of human HNF4 alpha to DNA. P41235. activity change, % at 10 µM. hit rate 0.3% among 360,000. AID 1224865. HNF4a-FITC DNA binding, fluorescence polarization, 1 h; in the data active means activity change above about 30%, passing the limit was not always enough
TPT1 inh confirm – TPT1 (C. albicans) inhibition, confirmation; recombinant caTPT1, fluorescence polarization, RNase T1 coupled; shares compounds with TPT1 inhibitor; hit rate 74% among 2,400; inhibition, % at 5 µM;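 active means inhibition above the primary screen limit, the mean inhibition of all tested compounds plus 3 SD, cut at about 25% in these data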
RNase T1 counter – counter-screen for TPT1 inhibitors: inhibitors of Aspergillus oryzae RNase T1. inhibition, % at 5 µM. hit rate 83% among 2,400. shares compounds with TPT1 inhibitor. AID 2153. RNase T1 cleavage, fluorescence polarization, 1536-well;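 active means inhibition above the solvent-only control well mean plus 3 SD, limit set per screening run, cut at about 23% in these data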;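 further: plate controls were DMSO wells with enzyme for no effect and wells without RNase T1 for full effect; inhibitors block cleavage so intact labeled substrate keeps polarization high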
Target sequence (P00651 whole entry, looked up): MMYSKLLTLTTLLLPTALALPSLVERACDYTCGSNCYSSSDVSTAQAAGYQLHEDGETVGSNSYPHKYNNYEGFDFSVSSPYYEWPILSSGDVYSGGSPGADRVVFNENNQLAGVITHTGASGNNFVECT
* hit, by the source's call; i = inactive; x = no result given; + = active, no number. Hits are enriched below; roughly 1.7% of the tested compounds scored in any of these assays.

SMILES	Rpn11 block	CSN inh	IDE inh	TPT1 inhibitor	IDE cell activ	HNF4A DNA FP	TPT1 inh confirm	RNase T1 counter
c1ccc(-c2cn3nc(-c4ccccc4)c(-c4ccccc4)nc3n2)cc1	i	8.1	-3.9	34.3*	3.3	-0.2	43.5*	51.3*
Cc1cc(NC(=O)C(C)Oc2ccc(Cl)cc2Cl)no1 (configuration not stated)	i	-2.1	-1.6	-0.1	1.6	-0.9	x	x
COc1ccc2nc(Nc3nc(CSc4nc5ccccc5[nH]4)cc(=O)[nH]3)nc(C)c2c1	i	-1.9	4.9	1.1	-15.4	0.3	x	x
Cc1ccc(OCCCC(=O)Nc2ccc(Cl)c(S(=O)(=O)N3CCOCC3)c2)cc1	i	1.7	6.0	x	-10.4	5.8	x	x
CCC(C)N1C(=O)/C(=C/c2c(NCCCOC(C)C)nc3c(C)cccn3c2=O)SC1=S (configuration not stated)	i	-78.4	14.4	150.8*	-34.2	1.8	164.8*	156.2*
Cc1cccc(C)c1-n1c(C)cc(/C=N\Nc2ccc([N+](=O)[O-])cn2)c1C	x	23.7	1.5	74.7*	1.1	37.9	67.2*	79.0*
Cc1ccc(Oc2nnc(-c3ccccc3)cc2C#N)cc1	i	1.3	2.3	0.1	5.7	0.3	x	x
Cc1cc(=O)n2nc(N3CCCC3C(=O)Nc3cccc(Cl)c3C)sc2n1 (configuration not stated)	i	4.2	2.4	30.4*	-7.0	12.8	92.0*	103.1*
COc1ccc(/C=C2/CC/C(=C\c3ccc(OC)c(OC)c3OC)C2=O)c(OC)c1OC	i	-0.3	5.8	24.4*	2.1	4.9	36.5*	42.7*
CCOc1cc(/C=C2\CCCC(C(=O)C(F)(F)F)=C2O)ccc1O	i	4.6	2.0	35.8*	-5.1	6.5	44.0*	58.3*
CCNc1ccc(Br)cc(C(=O)/C=C/c2ccc(Cl)cc2)c1=O	i	32.5	1.7	64.3*	-2.3	-1.4	45.7*	70.6*
COC(=O)c1sccc1NC(=O)c1ccc(OC)cc1	i	2.5	-2.7	62.7*	1.0	3.4	3.8	4.9
O=C(O)C1Nc2ccc(Br)cc2C2C=CCC12 (configuration not stated)	i	30.1	-4.6	28.7*	5.4	-66.2	11.4	21.5
Cc1ccc2c(c1)N/C(=C(\C=C(/Cl)[N+](=O)[O-])[N+](=O)[O-])N2	x	x	-2.9	25.0*	x	x	23.1	32.5*
COc1cc(/C=N/NC(=O)c2sc(N)c(C#N)c2C)ccc1O	i	-8.2	7.8	54.2*	4.4	2.1	2.3	9.7
COc1cc(/C=C2\CC/C(=C\c3cc(OC)c(OC)c(OC)c3)C2=O)cc(OC)c1OC	i	8.4	0.7	39.0*	2.3	-0.4	48.3*	56.7*
CCn1cc(C(=O)N(C)Cc2ccc(OC(F)F)cc2)c(=O)c2ccc(C)nc21	i	-1.1	-4.4	-0.5	3.7	-0.8	x	x
CCN1CCc2nc(NC(=O)c3ccc4c(c3)OCCO4)sc2C1	i	11.0	9.3	35.7*	4.3	17.2	21.5	28.2*
O=[N+]([O-])c1cccnc1N1CCCCC1	i	5.3	-2.1	-0.2	2.2	2.7	x	x
CCN(CC)CCSc1nc(O)c(-c2ccccc2)c(=O)[nH]1	i	-1.8	-0.6	-2.3	3.0	-3.1	x	x
S=C(Nc1ccc(Cl)cc1Cl)NC1CCCCC1	i	-3.6	-0.2	0.2	1.8	-1.8	x	x
COc1cc(CNc2ncnc3c2[nH]c2ccc(C)cc23)cc(OC)c1	i	-1.0	55.5*	2.1	-41.2	5.7	x	x
COc1ccc(CNC(=O)/C=C/c2cc([N+](=O)[O-])ccc2OC(F)F)cc1OC	i	3.6	1.3	37.0*	9.2	-1.1	7.4	8.5

Assay outcomes (PubChem)
